Experimental findings from ChEMBL document CHEMBL4673255, “Acylated 1H-1,2,4-Triazol-5-amines Targeting Human Coagulation Factor XIIa and Thrombin: Conventional and Microscale Synthesis, Anticoagulant Properties, and Mechanism of Action” (J Med Chem, 2020) are described below.

The target in one series is Coagulation factor XI (Homo sapiens, UniProt P03951). As to the kind of experiment: Inhibition of human coagulation factor XIA using Mes-dArg-Pro-Arg-AMC as fluorogenic substrate measured at 1 min interval for 1 hr by fluorometric assay.
Coagulation factor XI, sequence (P03951 19-387 limits assumed): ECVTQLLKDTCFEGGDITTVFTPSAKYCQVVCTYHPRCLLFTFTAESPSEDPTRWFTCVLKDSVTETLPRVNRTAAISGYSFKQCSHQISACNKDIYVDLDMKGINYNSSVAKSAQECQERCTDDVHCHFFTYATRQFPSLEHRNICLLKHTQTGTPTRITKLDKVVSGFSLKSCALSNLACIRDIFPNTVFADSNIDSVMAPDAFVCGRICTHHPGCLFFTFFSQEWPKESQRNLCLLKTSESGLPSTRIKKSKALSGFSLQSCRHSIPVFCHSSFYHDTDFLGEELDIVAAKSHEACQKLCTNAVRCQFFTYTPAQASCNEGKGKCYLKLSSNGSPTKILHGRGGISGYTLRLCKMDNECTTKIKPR
Coagulation factor XI, sequence (P03951 388-625 limits assumed): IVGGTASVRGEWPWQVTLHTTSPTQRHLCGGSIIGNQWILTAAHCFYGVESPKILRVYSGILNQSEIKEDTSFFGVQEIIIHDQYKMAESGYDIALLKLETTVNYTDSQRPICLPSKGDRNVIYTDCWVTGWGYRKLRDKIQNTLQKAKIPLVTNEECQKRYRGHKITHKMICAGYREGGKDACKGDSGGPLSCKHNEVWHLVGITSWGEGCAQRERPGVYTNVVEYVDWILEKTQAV
Series [1] addresses T1, Coagulation factor XII (Homo sapiens) (UniProt P00748).
T1 sequence (whole entry): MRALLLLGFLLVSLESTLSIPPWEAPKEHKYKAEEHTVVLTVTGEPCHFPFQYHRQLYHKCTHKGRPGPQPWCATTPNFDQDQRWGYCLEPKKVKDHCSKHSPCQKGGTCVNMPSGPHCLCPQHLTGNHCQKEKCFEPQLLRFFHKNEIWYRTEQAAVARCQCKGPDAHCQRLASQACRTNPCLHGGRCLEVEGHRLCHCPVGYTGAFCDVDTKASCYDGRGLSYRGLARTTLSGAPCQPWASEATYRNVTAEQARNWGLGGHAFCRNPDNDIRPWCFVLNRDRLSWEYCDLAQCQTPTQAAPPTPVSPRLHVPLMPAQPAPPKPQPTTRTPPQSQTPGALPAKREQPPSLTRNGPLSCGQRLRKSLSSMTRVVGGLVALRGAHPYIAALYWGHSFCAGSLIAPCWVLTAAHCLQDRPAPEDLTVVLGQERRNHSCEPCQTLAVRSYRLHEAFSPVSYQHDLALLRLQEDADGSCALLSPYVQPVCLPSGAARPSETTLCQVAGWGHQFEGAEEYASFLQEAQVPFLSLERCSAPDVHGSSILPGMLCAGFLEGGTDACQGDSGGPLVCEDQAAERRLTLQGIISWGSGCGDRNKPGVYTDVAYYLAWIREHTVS
As to the kind of experiment: Inhibition of human coagulation factor XIIA in presence of Boc-Gln-Gly-Arg-AMC as fluorogenic substrate at 1 uM measured at 1 min interval for 1 hr by fluorometric assay relative to control. The method, boiled down:
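Screening of crude microscale amide-coupling products. Conversion was measured by 1H NMR and product content normalised to 76 µmol/L in DMSO, then tested at 1 µM and 100 nM in the fluorogenic FXIIa or thrombin assay. A 0-conversion reaction served as blank. Percent inhibition is from triplicates.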

Series [2] concerns the target Urokinase-type plasminogen activator (Homo sapiens, UniProt P00749). As to the kind of experiment: Inhibition of human uPA using Tos-Gly-Pro-Arg-AMC as fluorogenic substrate measured at 1 min interval for 1 hr by fluorometric assay.
The next series addresses Plasminogen (Homo sapiens, UniProt P00747). Briefly: Inhibition of human plasmin using Mes-dArg-Phe-Arg-AMC as fluorogenic substrate measured at 1 min interval for 1 hr by fluorometric assay.
Another series has as its target Plasma kallikrein (Homo sapiens, UniProt P03952). As to the kind of experiment: Inhibition of human kallikrein using Mes-dArg-Pro-Arg-AMC as fluorogenic substrate measured at 1 min interval for 1 hr by fluorometric assay.
For another series, the target named is T2, Monoglyceride lipase (Homo sapiens, UniProt Q99685).
T2 sequence (Q99685 whole entry): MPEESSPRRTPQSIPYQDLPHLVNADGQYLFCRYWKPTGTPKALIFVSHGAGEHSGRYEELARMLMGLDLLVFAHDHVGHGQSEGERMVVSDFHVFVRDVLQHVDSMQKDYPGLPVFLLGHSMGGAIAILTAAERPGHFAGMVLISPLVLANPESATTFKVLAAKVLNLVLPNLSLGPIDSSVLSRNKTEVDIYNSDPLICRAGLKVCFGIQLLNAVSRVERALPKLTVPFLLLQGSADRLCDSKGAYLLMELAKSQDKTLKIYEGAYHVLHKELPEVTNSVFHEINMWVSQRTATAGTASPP
Briefly: Inhibition of human recombinant MAGL using 1,3-dihydroxypropan-2-yl 4-pyren-1-ylbutanoate as substrate measured after 45 mins by reverse-phase HPLC-based fluorescence assay.

Series [3] has as its target T3, Fatty-acid amide hydrolase 1 (Rattus norvegicus, UniProt P97612).
T3 sequence (P97612 whole entry): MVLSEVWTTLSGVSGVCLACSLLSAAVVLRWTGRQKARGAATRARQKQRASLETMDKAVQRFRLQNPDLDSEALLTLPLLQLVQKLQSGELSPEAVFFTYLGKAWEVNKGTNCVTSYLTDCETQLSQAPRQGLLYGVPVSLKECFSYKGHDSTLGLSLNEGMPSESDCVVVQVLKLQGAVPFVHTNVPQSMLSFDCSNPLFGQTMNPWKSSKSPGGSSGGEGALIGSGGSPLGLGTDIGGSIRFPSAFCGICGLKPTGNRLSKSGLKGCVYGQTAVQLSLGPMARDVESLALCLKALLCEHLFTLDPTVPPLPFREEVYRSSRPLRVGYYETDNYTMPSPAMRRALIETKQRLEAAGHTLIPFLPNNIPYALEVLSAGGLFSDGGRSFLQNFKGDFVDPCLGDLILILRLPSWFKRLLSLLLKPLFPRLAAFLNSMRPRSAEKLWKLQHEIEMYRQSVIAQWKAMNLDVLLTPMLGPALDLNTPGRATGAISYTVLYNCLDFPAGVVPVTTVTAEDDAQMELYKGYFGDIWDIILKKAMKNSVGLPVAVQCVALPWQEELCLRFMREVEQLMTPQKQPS
Briefly: Inhibition of FAAH in rat brain membrane using N-(2-hydroxyethyl)-4-pyren-1-ylbutanamide as substrate measured after 60 mins by reverse-phase HPLC-based fluorescence assay. Type of series: cell membranes.

Series [4] has as its system Blood. Briefly: Anticoagulant activity in human blood assessed as activated partial thromboplastin time at 300 uM incubated for 1 min by aPTT reagent based assay (reference value: 44 sec). It is filed as functional. Summed up: (§1)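 Compounds were tested at 300 µM, and the increase was expressed relative to DMSO. The doubling concentration (EC2×) is the concentration prolonging aPTT twofold. At least triplicate, mean ± SD.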

In series [5] the test system is Blood. As to the kind of experiment: Anticoagulant activity in human blood assessed as increase in activated partial thromboplastin time at 300 uM incubated for 1 min by aPTT reagent based assay relative to control. It is filed as functional. Summed up:
as §1

For series [6], the system named is Blood. Briefly: Effect on blood coagulation in human blood assessed as increase in prothrombin time at 300 uM incubated for 3 mins followed by CaCl2 addition by PT reagent based assay relative to control. Type of series: ADME, tissue-based. The note with it: 0.05 h. Summed up:
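Clotting was started with PT reagent already containing CaCl2, prewarmed to 37 °C, and clotting time was recorded. Increase is given relative to DMSO; at least triplicate, mean ± SD.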

Series [7] in a line: Inhibition of porcine trypsin using Z-Gly-Gly-Arg-AMC as fluorogenic substrate measured at 1 min interval for 1 hr by fluorometric assay. Also on record: species or system Sus scrofa.
The target of a further series is Coagulation factor X (Homo sapiens, UniProt P00742). Briefly: Inhibition of human coagulation factor Xa using Boc-Ile-Glu-Gly-Arg-AMC as fluorogenic substrate measured at 1 min interval for 1 hr by fluorometric assay.
Coagulation factor X, sequence (P00742 41-179 limits assumed): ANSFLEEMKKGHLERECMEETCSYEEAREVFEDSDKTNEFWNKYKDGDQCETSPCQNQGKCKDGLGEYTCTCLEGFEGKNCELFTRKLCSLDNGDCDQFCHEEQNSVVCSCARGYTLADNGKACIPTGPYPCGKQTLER
Coagulation factor X, sequence (P00742 235-488 limits assumed): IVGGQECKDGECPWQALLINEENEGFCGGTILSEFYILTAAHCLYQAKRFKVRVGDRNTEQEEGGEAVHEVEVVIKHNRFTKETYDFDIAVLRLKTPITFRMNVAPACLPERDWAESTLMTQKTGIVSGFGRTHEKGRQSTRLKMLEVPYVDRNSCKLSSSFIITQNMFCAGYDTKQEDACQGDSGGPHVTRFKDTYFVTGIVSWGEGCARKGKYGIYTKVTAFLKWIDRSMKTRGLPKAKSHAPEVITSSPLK
A further series concerns the target Prothrombin (Homo sapiens, UniProt P00734). As to the kind of experiment: Inhibition of human coagulation factor alpha-thrombin using Boc-Val-Pro-Arg-AMC as fluorogenic substrate measured at 1 min interval for 1 hr by fluorometric assay.
The next series concerns the target T4, Coagulation factor XII (Homo sapiens, UniProt P00748).
T4 sequence (P00748 whole entry): T1 sequence (whole entry)
Briefly: Inhibition of human coagulation factor XIIA using Boc-Gln-Gly-Arg-AMC as fluorogenic substrate measured at 1 min interval for 1 hr by fluorometric assay.

What is called IC50 is the point on the concentration scale where inhibition reaches its midpoint. The term inhibition denotes how much of the control response was suppressed.

Plasma kallikrein, sequence (P03952 20-390 limits assumed): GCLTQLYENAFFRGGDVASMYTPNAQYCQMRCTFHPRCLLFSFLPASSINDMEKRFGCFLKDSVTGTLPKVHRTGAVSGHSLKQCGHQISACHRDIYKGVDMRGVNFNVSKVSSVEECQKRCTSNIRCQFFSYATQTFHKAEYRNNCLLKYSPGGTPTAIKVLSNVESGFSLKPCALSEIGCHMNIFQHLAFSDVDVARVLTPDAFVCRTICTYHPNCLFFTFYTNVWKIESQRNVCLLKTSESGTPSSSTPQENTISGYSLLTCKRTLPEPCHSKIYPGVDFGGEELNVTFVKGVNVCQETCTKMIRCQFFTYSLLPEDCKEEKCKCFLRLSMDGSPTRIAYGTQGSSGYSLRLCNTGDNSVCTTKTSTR
Plasma kallikrein, sequence (P03952 391-638 limits assumed): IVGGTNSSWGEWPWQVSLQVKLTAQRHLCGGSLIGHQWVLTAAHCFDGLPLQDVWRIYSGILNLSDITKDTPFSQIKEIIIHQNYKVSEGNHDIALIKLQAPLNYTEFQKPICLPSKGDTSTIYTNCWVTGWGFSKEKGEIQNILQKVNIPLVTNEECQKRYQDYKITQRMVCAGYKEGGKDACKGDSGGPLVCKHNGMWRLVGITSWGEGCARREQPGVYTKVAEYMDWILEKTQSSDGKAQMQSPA
Plasminogen, sequence (P00747 97-580 limits assumed): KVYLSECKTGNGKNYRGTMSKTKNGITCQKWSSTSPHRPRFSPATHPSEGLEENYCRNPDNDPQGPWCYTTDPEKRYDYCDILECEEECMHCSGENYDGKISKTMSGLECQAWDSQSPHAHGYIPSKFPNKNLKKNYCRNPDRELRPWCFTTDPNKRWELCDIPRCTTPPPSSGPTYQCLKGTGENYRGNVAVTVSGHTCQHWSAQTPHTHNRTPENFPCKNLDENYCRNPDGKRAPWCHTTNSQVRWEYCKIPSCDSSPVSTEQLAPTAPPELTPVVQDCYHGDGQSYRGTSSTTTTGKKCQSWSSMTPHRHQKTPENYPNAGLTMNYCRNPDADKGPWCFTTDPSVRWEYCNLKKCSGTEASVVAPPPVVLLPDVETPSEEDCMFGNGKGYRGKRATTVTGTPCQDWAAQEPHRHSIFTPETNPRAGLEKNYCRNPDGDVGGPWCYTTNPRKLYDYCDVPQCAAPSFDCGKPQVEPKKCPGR
Plasminogen, sequence (P00747 581-810 limits assumed): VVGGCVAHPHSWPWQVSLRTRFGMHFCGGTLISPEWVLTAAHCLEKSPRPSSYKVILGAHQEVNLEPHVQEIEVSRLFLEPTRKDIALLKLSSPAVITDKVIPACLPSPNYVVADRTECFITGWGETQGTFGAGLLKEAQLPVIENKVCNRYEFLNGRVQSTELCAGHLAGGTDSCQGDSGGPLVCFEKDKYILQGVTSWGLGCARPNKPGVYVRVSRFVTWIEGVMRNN

On to `Nc1nc(-c2ccccn2)nn1C(=O)c1ccccc1`, for which the IC50 against Coagulation factor XI is more than 5 µM; in [2], 7.93 µM; against Plasminogen it was more than 5 µM; against Plasma kallikrein it was more than 5 µM; on Monoglyceride lipase, more than 5 µM; in series [3], more than 5 µM. In addition, the IC50 was more than 5 µM in series [7], more than 5 µM against Coagulation factor X, 0.235 µM at Prothrombin and 0.132 µM at Coagulation factor XII. Also, the inhibition in [1] came to 81%. In addition, in the series with Blood [4], the APTT was found to be 108 s. The values for the Activity in the series on Blood [5] and in the series on Blood [6] were 143% and 12%, respectively.
